# ChEMBL document CHEMBL3352188, “Synthesis, antimicrobial and molecular docking studies of enantiomerically pure N-alkylated β-amino alcohols from phenylpropanolamines” (2014)
# The source made the active and inactive calls. No cut-off for these calls is given here.
# Tests used:
# [1] = tested on: Candida albicans; assay: Antimicrobial activity against Candida albicans MTCC 227 at 1 mg/disc after 24 hrs by disc diffusion assay; format: functional
# [2] = tested on: Malassezia pachydermatis; assay: Antimicrobial activity against Malassezia pachydermatis at 1 mg/disc after 24 hrs by disc diffusion assay; format: functional
# [3] = tested on: Malassezia pachydermatis; assay: Antimicrobial activity against Malassezia pachydermatis after 48 to 72 hrs by two fold dilution method; format: functional
# Procedure, shortened: (§1)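 Yeast was grown in Sabouraud dextrose broth at 28 °C for 48 h and tested per CLSI reference methods. Two-fold serial dilutions from 1000 to 7.81 µg/mL, compound in DMSO (2%), in 96-well plates, incubated 48–72 h at 28 °C. MIC was the lowest concentration with no visible fungal growth. Ketoconazole was the positive control.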
# [4] = tested on: Candida albicans; assay: Antimicrobial activity against Candida albicans MTCC 227 after 48 to 72 hrs by two fold dilution method; format: functional; procedure, shortened: as §1
# [5] = tested on: Salmonella enterica subsp. enterica serovar Paratyphi B; assay: Antimicrobial activity against Salmonella paratyphi B after 24 hrs by two fold dilution method; format: functional
# Procedure, shortened: (§2)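 Broth two-fold serial dilution in 96-well plates from 1000 to 7.81 µg/mL, compound in DMSO (2%). Inoculum was grown in MHB for 24 h at 37 °C; plates were incubated 24 h at 37 °C. 5 µL of broth was spotted onto MHA; MIC was the lowest concentration with no visible growth on agar. Streptomycin was the positive control.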
# [6] = tested on: Staphylococcus aureus; assay: Antimicrobial activity against Staphylococcus aureus MTCC 96 after 24 hrs by two fold dilution method; format: functional; conditions: MTCC 96, 24 h; procedure, shortened: as §2
# [7] = tested on: Proteus vulgaris; assay: Antimicrobial activity against Proteus vulgaris MTCC 1771 after 24 hrs by two fold dilution method; format: functional; conditions: MTCC 1771, 24 h; procedure, shortened: as §2
# [8] = tested on: Malassezia pachydermatis; assay: Fungicidal activity against Malassezia pachydermatis after 48 to 72 hrs by two fold dilution method; format: functional
# [9] = tested on: Klebsiella pneumoniae; assay: Antimicrobial activity against Klebsiella pneumoniae MTCC 109 after 24 hrs by two fold dilution method; format: functional; conditions: MTCC 109, 24 h; procedure, shortened: as §2
# [10] = tested on: Salmonella enterica subsp. enterica serovar Paratyphi B; assay: Bactericidal activity against Salmonella paratyphi B after 24 hrs by two fold dilution method; format: functional
# Procedure, shortened: (§3)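 Tubes held 5 mL MHB with two-fold dilutions from 1000 to 7.81 µg/mL and were inoculated with 5 × 10^5 to 1 × 10^6 cells in 0.1 mL MHB, incubated without shaking. Turbidity was checked at 20 h, tubes vortexed and re-incubated 4 h.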
# [11] = tested on: Bacillus subtilis; assay: Bactericidal activity against Bacillus subtilis MTCC 441 after 24 hrs by two fold dilution method; format: functional; conditions: MTCC 441, 24 h; procedure, shortened: as §3
# [12] = tested on: Candida albicans; assay: Fungicidal activity against Candida albicans MTCC 227 after 48 to 72 hrs by two fold dilution method; format: functional
# [13] = tested on: Proteus vulgaris; assay: Bactericidal activity against Proteus vulgaris MTCC 1771 after 24 hrs by two fold dilution method; format: functional; conditions: MTCC 1771, 24 h; procedure, shortened: as §3
# [14] = tested on: Staphylococcus aureus; assay: Antimicrobial activity against Staphylococcus aureus MTCC 96 at 1 mg/disc after 24 hrs by disc diffusion assay; format: functional
# Procedure, shortened: (§4)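 Disc diffusion on Mueller Hinton agar. Inoculum was grown in MHB for 24 h at 37 °C, swabbed onto the plates and dried for 10 min. Discs with 1 mg compound were left 30 min at room temperature for diffusion, then incubated at 37 °C for 24 h. Inhibition zone was read in mm; run twice. Solvent was the negative control, streptomycin the positive control.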
# [15] = tested on: Shigella flexneri; assay: Antimicrobial activity against Shigella flexneri MTCC 1457 at 1 mg/disc after 24 hrs by disc diffusion assay; format: functional; procedure, shortened: as §4
# [16] = tested on: Klebsiella pneumoniae; assay: Antimicrobial activity against Klebsiella pneumoniae MTCC 109 at 1 mg/disc after 24 hrs by disc diffusion assay; format: functional; procedure, shortened: as §4
# [17] = tested on: Shigella flexneri; assay: Bactericidal activity against Shigella flexneri MTCC 1457 after 24 hrs by two fold dilution method; format: functional; conditions: MTCC 1457, 24 h; procedure, shortened: as §3
# [18] = tested on: Salmonella typhimurium; assay: Antimicrobial activity against Salmonella typhimurium MTCC 1251 at 1 mg/disc after 24 hrs by disc diffusion assay; format: functional, Salmonella enterica subsp. enterica serovar Typhimurium; procedure, shortened: as §4
# [19] = tested on: Pseudomonas aeruginosa; assay: Antimicrobial activity against Pseudomonas aeruginosa MTCC 741 after 24 hrs by two fold dilution method; format: functional; conditions: MTCC 741, 24 h; procedure, shortened: as §2
# [20] = tested on: Micrococcus luteus; assay: Antimicrobial activity against Micrococcus luteus MTCC 106 at 1 mg/disc after 24 hrs by disc diffusion assay; format: functional; procedure, shortened: as §4
# [21] = tested on: Micrococcus luteus; assay: Bactericidal activity against Micrococcus luteus MTCC 106 after 24 hrs by two fold dilution method; format: functional; conditions: MTCC 106, 24 h; procedure, shortened: as §3
# [22] = tested on: Klebsiella aerogenes; assay: Antimicrobial activity against Enterobacter aerogenes MTCC 111 at 1 mg/disc after 24 hrs by disc diffusion assay; format: functional; procedure, shortened: as §4
# [23] = tested on: Pseudomonas aeruginosa; assay: Antimicrobial activity against Pseudomonas aeruginosa MTCC 741 at 1 mg/disc after 24 hrs by disc diffusion assay; format: functional; procedure, shortened: as §4
# [24] = tested on: Salmonella enterica subsp. enterica serovar Paratyphi B; assay: Antimicrobial activity against Salmonella paratyphi B at 1 mg/disc after 24 hrs by disc diffusion assay; format: functional; procedure, shortened: as §4
# [25] = tested on: Salmonella typhimurium; assay: Bactericidal activity against Salmonella typhimurium MTCC 1251 after 24 hrs by two fold dilution method; format: functional, Salmonella enterica subsp. enterica serovar Typhimurium; conditions: Salmonella enterica, MTCC 1251, 24 h; procedure, shortened: as §3
# [26] = tested on: Pseudomonas aeruginosa; assay: Bactericidal activity against Pseudomonas aeruginosa MTCC 741 after 24 hrs by two fold dilution method; format: functional; conditions: MTCC 741, 24 h; procedure, shortened: as §3
# [27] = tested on: Bacillus subtilis; assay: Antimicrobial activity against Bacillus subtilis MTCC 441 after 24 hrs by two fold dilution method; format: functional; conditions: MTCC 441, 24 h; procedure, shortened: as §2
# [28] = tested on: Proteus vulgaris; assay: Antimicrobial activity against Proteus vulgaris MTCC 1771 at 1 mg/disc after 24 hrs by disc diffusion assay; format: functional; procedure, shortened: as §4
# [29] = tested on: Staphylococcus aureus; assay: Bactericidal activity against Staphylococcus aureus MTCC 96 after 24 hrs by two fold dilution method; format: functional; conditions: MTCC 96, 24 h; procedure, shortened: as §3
# [30] = tested on: Staphylococcus aureus; assay: Antimicrobial activity against […] Staphylococcus aureus MTCC 96 at 1 mg/disc after 24 hrs by disc diffusion assay; format: functional; procedure, shortened: as §4
# [31] = tested on: Micrococcus luteus; assay: Antimicrobial activity against Micrococcus luteus MTCC 106 after 24 hrs by two fold dilution method; format: functional; conditions: MTCC 106, 24 h; procedure, shortened: as §2
# [32] = tested on: Salmonella typhimurium; assay: Antimicrobial activity against Salmonella typhimurium MTCC 1251 after 24 hrs by two fold dilution method; format: functional, Salmonella enterica subsp. enterica serovar Typhimurium; conditions: Salmonella enterica, MTCC 1251, 24 h; procedure, shortened: as §2
# [33] = tested on: Shigella flexneri; assay: Antimicrobial activity against Shigella flexneri MTCC 1457 after 24 hrs by two fold dilution method; format: functional; conditions: MTCC 1457, 24 h; procedure, shortened: as §2
# [34] = tested on: Klebsiella pneumoniae; assay: Bactericidal activity against Klebsiella pneumoniae MTCC 109 after 24 hrs by two fold dilution method; format: functional; conditions: MTCC 109, 24 h; procedure, shortened: as §3
# [35] = tested on: Staphylococcus aureus; assay: Antimicrobial activity against methicillin-resistant Staphylococcus aureus MTCC 96 after 24 hrs by two fold dilution method; format: functional; conditions: MTCC 96, 24 h; procedure, shortened: as §2
# [36] = tested on: Klebsiella aerogenes; assay: Bactericidal activity against Enterobacter aerogenes MTCC 111 after 24 hrs by two fold dilution method; format: functional; conditions: MTCC 111, 24 h; procedure, shortened: as §3
# [37] = tested on: Staphylococcus aureus; assay: Bactericidal activity against methicillin-resistant Staphylococcus aureus MTCC 96 after 24 hrs by two fold dilution method; format: functional; conditions: MTCC 96, 24 h; procedure, shortened: as §3
# [38] = tested on: Klebsiella aerogenes; assay: Antimicrobial activity against Enterobacter aerogenes MTCC 111 after 24 hrs by two fold dilution method; format: functional; conditions: MTCC 111, 24 h; procedure, shortened: as §2
# [39] = tested on: Bacillus subtilis; assay: Antimicrobial activity against Bacillus subtilis MTCC 441 at 1 mg/disc after 24 hrs by disc diffusion assay; format: functional; procedure, shortened: as §4
smiles,measurement,setting,value
CC(=O)N1CCN(c2ccc(OCC3COC(Cn4ccnc4)(c4ccc(Cl)cc4Cl)O3)cc2)CC1 (stereo unspecified) [KETOCONAZOLE],inhibition zone (IZ),[1],28 mm
same,inhibition zone (IZ),[2],26 mm
same,MIC,[3],25 µg/mL
same,MIC,[4],25 µg/mL
C[C@H](N[C@H](C)[C@@H](O)c1ccccc1)c1ccccc1.Cl,inhibition zone (IZ),[1],15 mm
same,MIC,[5],250 µg/mL
same,MIC,[6],125 µg/mL
same,MIC,[7],250 µg/mL
same,MFC,[8],125 µg/mL
same,MIC,[9],125 µg/mL
same,MBC,[10],500 µg/mL
same,MBC,[11],62.5 µg/mL
same,MFC,[12],125 µg/mL
same,inhibition zone (IZ),[2],14 mm
same,MBC,[13],500 µg/mL
same,inhibition zone (IZ),[14],15 mm
same,inhibition zone (IZ),[15],12 mm
same,inhibition zone (IZ),[16],15 mm
same,MBC,[17],500 µg/mL
same,inhibition zone (IZ),[18],12 mm
same,MIC,[19],250 µg/mL
same,MIC,[3],125 µg/mL
same,inhibition zone (IZ),[20],15 mm
same,MBC,[21],125 µg/mL
same,inhibition zone (IZ),[22],14 mm
same,inhibition zone (IZ),[23],10 mm
same,inhibition zone (IZ),[24],13 mm
same,MBC,[25],250 µg/mL
same,MBC,[26],500 µg/mL
same,MIC,[27],62.5 µg/mL
same,inhibition zone (IZ),[28],13 mm
same,MBC,[29],250 µg/mL
same,inhibition zone (IZ),[30],14 mm
same,MIC,[31],125 µg/mL
same,MIC,[32],250 µg/mL
same,MIC,[33],250 µg/mL
same,MBC,[34],250 µg/mL
same,MIC,[35],125 µg/mL
same,MIC,[4],125 µg/mL
same,MBC,[36],250 µg/mL
same,MBC,[37],125 µg/mL
same,MIC,[38],125 µg/mL
same,inhibition zone (IZ),[39],16 mm
CC[C@@H](C)N[C@@H](C)[C@H](O)c1ccccc1.Cl (mixture of isomers),inhibition zone (IZ),[1],inactive
same,inhibition zone (IZ),[2],inactive
same,inhibition zone (IZ),[14],10 mm
same,inhibition zone (IZ),[15],inactive
same,inhibition zone (IZ),[16],inactive
same,inhibition zone (IZ),[18],10 mm
same,inhibition zone (IZ),[20],inactive
same,inhibition zone (IZ),[22],inactive
same,inhibition zone (IZ),[23],inactive
same,inhibition zone (IZ),[24],10 mm
same,inhibition zone (IZ),[28],inactive
same,inhibition zone (IZ),[30],inactive
same,inhibition zone (IZ),[39],inactive
